Bioassay records from PubChem.
MRP-1 activ – MRP-1 activation | H69AR cells + doxorubicin, viability rescue, CellTiter-Glo | viability increase, % at 10 µM | AID 799 | actives 0.61% (n = 140,000);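 active means viability gain under doxorubicin at or above a set limit, the compound median plus 3 SD, cut at about 4.7% in these data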;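 further: MRP-1 overexpressing cells given doxorubicin 25 µM after compound pretreatment; 18-22 h compound pretreatment then 72 h with doxorubicin before readout; 0% = doxorubicin-only wells and 100% = vehicle-treated cells without doxorubicin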
Phagocyt inh – inhibitors of macrophage phagocytosis; J774A.1 macrophage IgG-bead phagocytosis, imaging; inhibition, % at 5 µM; actives 0.07% (n = 110,000); AID 1029;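 active means inhibition above the mean of the plate negative controls plus 5 SD, cut at about 13% in these data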;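 further: phagocytic index as fraction of beads internalized from green versus red external bead signal; plate controls were DMSO negative control for no effect and cytochalasin-D positive control for full effect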
MRP reversal – reverses drug resistance mediated by MRP | H69AR cells + 2 uM doxorubicin, CellTiter-Glo, 72 h | actives 0.04% (n = 85,000) | differential viability (reversal), % at 10 µM;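 active means viability drop by adding the cancer drug above about 55%, with treated viability meeting a 40% cutoff, limit read from the data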;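 further: viability without doxorubicin minus viability with 2 µM doxorubicin for each compound; larger differential means the compound sensitizes cells more to doxorubicin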
Yeast growth inh – reduces growth of yeast BB579 in restrictive medium. actives 0.51% (n = 140,000). inhibition, % at 10 µM. AID 804. S. cerevisiae BB579 growth, OD615, 48 h;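 active means inhibition above a set limit, 3 SD over the mean compound inhibition, cut at about 44% in these data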
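System: DeaD yeast strain BB579; buffer or medium: CSMM-D dextrose restrictive medium; technique: OD at 615 nm; schedule: 4 h cell preincubation, 48 h compound exposure, 30 °C humidified; doses: single 10 µM dose; controls: amphotericin B 10 µg/mL, positive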
Yeast lifespan up – yeast lifespan extension; S. cerevisiae growth with nicotinamide, OD615; deaD strain in restrictive glucose medium; inhibition of the nicotinamide effect, % at 10 µM; actives 0.68% (n = 130,000); AID 775;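 active means inhibition above a set limit, placed 3 SD over the median of all compounds, cut at about 26% in these data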;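 further: 0% = nicotinamide-treated wells and 100% = cells grown without nicotinamide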
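Material: Modified budding yeast, DeaD strain | Medium: Restrictive glucose medium | Probe or stimulus: 1.5 mM nicotinamide | Dosing: Single dose 10 µM compound, 0.25% DMSO | Times: 48 h at 30 °C | Technique: OD615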
sdo1 growth – restores growth of sdo1-depleted yeast; actives 0.21% (n = 140,000); S. cerevisiae sdo1-depleted JHY4D growth rescue, OD600 30 h; hits give high values; pdr5 snq2 efflux-pump mutant strain; z-score at 10 µM;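 active means z-score above 3 at both the 24 hr and the 30 hr optical density reads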;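 further: z-score against mean and SD of all compound wells on the same plate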
sdo1 rescue conf – confirmation of growth rescue in SDO1-depleted yeast, bone marrow failure; shares compounds with sdo1 growth; S. cerevisiae JHY4D (SDO1-depleted) growth rescue, OD600, 30 h; hits give high values; efflux-deficient strain, SNQ2 and PDR5 mutated; OD recovery (concentration not given with the values); actives 44% (n = 440);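 active means yeast growth recovered at 30 hours, either rising with dose fitted slope above 0.001 or with average optical density gain above 0.07, some results past the limit were not filed as active; inactive means growth falling with dose or no effect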;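 further: gain in OD600 from 0 h to 30 h averaged across all seven doses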
Numbers without * were called inactive; . = no result given; ! = repeats disagree. Sampled rows, rich in hits. Any-hit rate of the full collection: about 2.1%.

SMILES	MRP-1 activ	Phagocyt inh	MRP reversal	Yeast growth inh	Yeast lifespan up	sdo1 growth	sdo1 rescue conf
Cc1ccc(CNC(=O)CCCn2c(=O)[nH]c3ccccc3c2=O)cc1	-1	1	-4	-44	-6	8.9*	0.029
COCCn1c(=NC(=O)c2cc(-c3cccs3)nc3ccccc23)sc2cc(S(N)(=O)=O)ccc21	-4	-2	.	-9	1	9.4*	0.071*
CC(=O)N1CCC(=NNc2ccc(S(=O)(=O)N3CCOCC3)cc2[N+](=O)[O-])CC1	-2	-1	.	-14	-2	12*	0.044
O=C(Nc1ccccc1)N(O)c1ccc(Cl)cc1	-1	0	5	-11	-12	3.3*	0.081*
COc1ccc(NC(=O)CSc2nccc(C)n2)cc1	-2	-1	-4	-29	-20	1.9	0.036
NS(=O)(=O)c1ccc(NC(=O)CSC2=NC(=O)C(c3ccccc3)C(=O)N2)cc1 (configuration not stated)	1	-1	-21	-18	-21	8.7*	0.048
Cn1nc(OC(=O)Nc2ccccc2)cc1C(F)(F)F	-2	-3	5	-33	-13	3.3*!	0.077*
O=C(NCCN=C1NS(=O)(=O)c2ccccc21)c1ccco1	-3	0	.	-14	-16	3.8*	0.085*
Cc1ccc(S(=O)(=O)N2CCC(=O)N(C(CO)C(C)C)CC2)cc1 (configuration not stated)	-2	.	.	-29	1	0.76	.
CCOc1ccc(C(=O)NC(=S)Nc2ccccc2OC)cc1[N+](=O)[O-]	-1	0	.	-22	4	1.5	0.077*
CC(C)NC(=O)COC(=O)c1cc(F)c(F)cc1Cl	0	0	.	-9	-5	5.6*	0.085*
COc1ccc(NC(=O)c2ccc(-n3cccn3)nc2)cc1	-4	.	.	-39	-6	0.85	0.098
Cc1ccc(/C=N/NC(=O)CSc2nc3nc(C)cc(C)n3n2)cc1	-4	3	.	-19	-12	0.49	.
Cc1ccccc1NC(=O)N1C2CCC1CC(O)(c1cccnc1)C2 (configuration not stated)	-2	.	22	-10	-20	0.02	.
O=C(COc1ccc(Cl)cc1)Nc1c(-c2cccs2)nc2ccccn12	0	-4	.	-31	1	-0.34	.
Cc1nc2ncnn2c(C)c1CCC(=O)N1CCOCC1	0	-3	-4	-15	-9	5.1*	0.098*
COc1cc(/C=C2\SC(=S)N(CC(=O)Nc3cccnc3)C2=O)cc(OC)c1OC	0	-6	.	-48	9	-0.48	.
Cc1ccccc1-c1nnc2c3ccccc3c(C)nn12	-1	.	8	-14	.	-0.49	.
N#Cc1nc(COc2ccc(F)cc2)oc1NCCN1CCOCC1	-1	-1	17	-58	-8	0.19	.
CCCOC(=O)/C(C)=N\NC(=O)c1ccco1	1	0	-7	-4	-10	0.08	.
COc1ccc(OCC(=O)Nc2cccc(NC(=O)COc3ccc(OC)cc3)n2)cc1	-4	-1	-2	-16	-8	3.1*	0.067
COc1ccc(Cc2nnc(NC(=O)c3c(-c4ccccc4)noc3C)s2)cc1	3	-1	-48	-37	18	0.03	.
Cc1nn(-c2ccccc2)c(C)c1NC(=O)c1cccs1	-1	1	5	-3	-8	3.3*	0.065*
COC(=O)c1nn(-c2ccccc2)c2nnc(Cc3ccc(C)cc3)c(=O)n12	-1	1	.	-19	-1	0.6	.
COC(=O)c1ccccc1NC(=S)NC(=O)CC(C)C	-1	.	.	-20	-7	5.6*	0.063
SMILES	MRP-1 activ	Phagocyt inh	MRP reversal	Yeast growth inh	Yeast lifespan up	sdo1 growth	sdo1 rescue conf
COc1cc(NC(=O)C(C)C)ccc1NC(=O)c1ccco1	2	0	-9	-3	-11	1.7	.
NC(=S)Nn1c(-c2ccccc2)nc2ccccc2c1=O	-1	-5	.	-9	-1	11*	0.06
CCC(=O)NC1(C(F)(F)F)C(=O)Nc2c1c(=O)[nH]c(=O)n2Cc1ccco1 (configuration not stated)	-1	1	-11	-5	-9	15*	0.077
COC(=O)c1sc(NC(=S)NC(=O)c2ccccc2)nc1C	-2	-8	.	-35	-1	-0.48	.
COC(=O)/C=c1/sc2nc3ccccc3n2c1=O	-1	.	5	14	-17	-1.1	.
COc1ccccc1NC(=O)CSc1nc(C)c2c(c1C#N)CCCC2	-3	2	13	-42	-16	1.9	0.078*
CC1(C)CC(=O)C2=C(C1)N(CCN1CCOCC1)C1=C(C(=O)CC(C)(C)C1)C2c1cccc(F)c1	-1	0	28	-19	-12	-0.61	.
CCOCCCNC(=O)CS(=O)(=O)Cc1nc(-c2cccc(OC)c2)oc1C	-4	0	1	-50	-7	12*	0.073*
CCOC(=O)C1=C(C)N(C)C(=S)NC1c1ccccc1Cl (configuration not stated)	-3	.	.	-29	-21	-0.72	.
O=C(NNC(=S)Nc1cccc(C(F)(F)F)c1)c1cccc(Cl)c1	-4	-5	.	-23	-4	0.09	.
O=C(NCc1ccc2c(c1)OCO2)c1cc(-c2ccc(Cl)cc2Cl)on1	-4	.	-3	-41	-6	0.92	0.024
Cc1cc(C)c(S(=O)(=O)c2ccccc2)c(Cl)n1	-1	0	.	-10	-11	-0.12	.
Cc1cc(C)c(NC(=S)N2CCC(N(C)CC3CCCO3)CC2)c(C)c1 (configuration not stated)	-2	.	2	-6	-4	3.6*	0.096*
Cn1c(CNC(=O)c2ccc(Cl)c(Cl)c2)nnc1SCC(=O)Nc1sc2c(c1C#N)CCCC2	-3	-1	-2	-48	-5	4.7*	0.048
CCCN1C(=O)c2cc(C(=O)NCc3cccs3)ccc2C1O (configuration not stated)	0	-1	-4	-25	-10	1.3	.
COCCCN1C(=O)C(O)=C(C(=O)c2ccco2)C1c1ccccc1 (configuration not stated)	-3	-1	4	-22	-15	2	0.097*
Cc1ccc(/C(O)=C2\C(=O)C(=O)N(CC(C)O)C2c2cccc(F)c2)cc1 (configuration not stated)	-1	0	-1	-40	-10	2.6	0.065
COC(=O)C(Cc1cnc(Cl)s1)(C(=O)OC)c1ccc(C(F)(F)F)cc1[N+](=O)[O-]	-3	-1	18	-27	0	-0.68	.
N#C/C(=C\C1=C(N2CCOCC2)C(=C\c2ccc(Cl)cc2)/CC1)C(=O)Nc1ccccc1F	-5	12	.	-1	1	-0.17	.
